Reference: ChEMBL document CHEMBL4368872, “Synthesis and anticonvulsant activity of phenoxyacetyl derivatives of amines, including aminoalkanols and amino acids” (Medchemcomm, 2018)
Activity calls are given as the source filed them. The calls are words filed in the database; no cut-off is given here.

Columns and labels:
[1] = Neurotoxicity in Sprague-Dawley rat at 30 mg/kg, po measured after 4 hrs by rotarod test; type: toxicity, organism-based; details: in vivo
In short: (§1)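 Rat neurotoxicity after i.p. or p.o. dosing was scored as animals impaired / animals tested at each time point. For p.o. dosing, TD50 was obtained by probit analysis.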

[2] = Neurotoxicity in Sprague-Dawley rat at 30 mg/kg, po measured after 2 hrs by rotarod test; type: toxicity, organism-based; details: in vivo; in short: as §1
Mus musculus [3] = assay: Anticonvulsant activity in CF-1 mouse model of maximal electroshock-induced seizure assessed as suppression of tonic hind limb extension at 100 mg/kg, ip measured at 0.5 hrs post dose; type: functional, organism-based
In short: (§2)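 Mice dosed i.p. and given maximal electroshock at 50 mA. Read-out is protection, reported as number protected / number tested at 0.25, 0.5, 1 and 4 h after dosing.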

Mus musculus [4] = assay: Anticonvulsant activity in CF-1 mouse model of maximal electroshock-induced seizure assessed as suppression of tonic hind limb extension at 300 mg/kg, ip measured at 0.5 hrs post dose; type: functional, organism-based; in short: as §2
Mus musculus [5] = assay: Anticonvulsant activity in CF-1 mouse model of maximal electroshock-induced seizure assessed as suppression of tonic hind limb extension at 30 mg/kg, ip measured at 4 hrs post dose; type: functional, organism-based; in short: as §2
Mus musculus [6] = assay: Anticonvulsant activity in CF-1 mouse model of maximal electroshock-induced seizure assessed as suppression of tonic hind limb extension at 100 mg/kg, ip measured at 4 hrs post dose; type: functional, organism-based; in short: as §2
Mus musculus [7] = assay: Anticonvulsant activity in CF-1 mouse model of maximal electroshock-induced seizure assessed as suppression of tonic hind limb extension at 300 mg/kg, ip measured at 4 hrs post dose; type: functional, organism-based; in short: as §2
Mus musculus [8] = assay: Anticonvulsant activity in CF-1 mouse model of subcutaneous pentylenetetrazole-induced seizure assessed as reduction in convulsions at 30 mg/kg, ip measured at 0.5 hrs post dose; type: functional, organism-based
In short: (§3)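 Mice dosed i.p., then given pentylenetetrazole 85 mg/kg in 0.9% NaCl s.c. into the posterior midline of the neck. Seizures watched for at least 30 min. Scored as protected / tested at 0.5 and 4 h.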

Mus musculus [9] = assay: Anticonvulsant activity in CF-1 mouse model of subcutaneous pentylenetetrazole-induced seizure assessed as reduction in convulsions at 100 mg/kg, ip measured at 0.5 hrs post dose; type: functional, organism-based; in short: as §3
Mus musculus [10] = assay: Anticonvulsant activity in CF-1 mouse model of subcutaneous pentylenetetrazole-induced seizure assessed as reduction in convulsions at 300 mg/kg, ip measured at 0.5 hrs post dose; type: functional, organism-based; in short: as §3
Mus musculus [11] = assay: Anticonvulsant activity in CF-1 mouse model of subcutaneous pentylenetetrazole-induced seizure assessed as reduction in convulsions at 30 mg/kg, ip measured at 4 hrs post dose; type: functional, organism-based; in short: as §3
[12] = Neurotoxicity in CF-1 mouse at 100 mg/kg, ip measured after 0.5 hrs by rotarod test; type: toxicity, organism-based; details: in vivo
In short: (§4)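 Mice dosed i.p. were placed on a 1 in. knurled rod turning at 6 rpm. Toxicity was scored as failure to keep balance for at least 1 min, i.e. falling off three or more times. Results are reported as animals showing toxicity / animals tested at each time point.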

[13] = Neurotoxicity in CF-1 mouse at 100 mg/kg, ip measured after 1 hr by rotarod test; type: toxicity, organism-based; details: in vivo; in short: as §4
[14] = Neurotoxicity in CF-1 mouse at 30 mg/kg, ip measured after 4 hrs by rotarod test; type: toxicity, organism-based; details: in vivo; in short: as §4
[15] = Neurotoxicity in CF-1 mouse at 100 mg/kg, ip measured after 4 hrs by rotarod test; type: toxicity, organism-based; details: in vivo; in short: as §4
Rattus norvegicus [16] = assay: Anticonvulsant activity in Sprague-Dawley rat model of maximal electroshock-induced seizure assessed as suppression of tonic hind limb extension at 30 mg/kg, po measured at 0.5 hrs post dose; type: functional, organism-based
In short: (§5)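 Rats given 30 mg/kg p.o. and tested by maximal electroshock at 150 mA. Scored as number protected / number tested (4 per group) at 0.25, 0.5, 1, 2 and 4 h after dosing.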

Rattus norvegicus [17] = assay: Anticonvulsant activity in Sprague-Dawley rat model of maximal electroshock-induced seizure assessed as suppression of tonic hind limb extension at 30 mg/kg, po measured at 2 hrs post dose; type: functional, organism-based; in short: as §5
[18] = Neurotoxicity in Sprague-Dawley rat at 30 mg/kg, po measured after 0.25 hrs by rotarod test; type: toxicity, organism-based; details: in vivo; in short: as §1
[19] = Neurotoxicity in Sprague-Dawley rat at 100 mg/kg, ip measured after 0.5 hrs by rotarod test; type: toxicity, organism-based; details: in vivo; in short: as §1
[20] = Half life in rat liver microsomes at 20 uM preincubated for 15 mins followed by NADPH generating system addition and measured by LC-MS/MS analysis; type: ADME, Microsome
In short: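 Test compound at 20 µM preincubated 15 min with male rat liver microsomes (0.4 mg ml⁻¹) in 100 mM potassium phosphate, pH 7.4. Started with NADP⁺ (3.4 mM), glucose 6-phosphate (7.7 mM) and G6PDH (0.6 U ml⁻¹). Run 5–60 min at 37 °C in duplicate, stopped with cold perchloric acid plus internal standard, supernatant analysed by LC-MS/MS. Half-life and Cl_int derived by literature methods.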

[21] = Mutagenicity in Salmonella typhimurium TA100 assessed as mutagenicity index at 50 to 500 ug/plate preincubated for 30 mins followed by top agar addition and measured after 48 hrs in presence of liver S9 fraction by Ames test; type: toxicity, subcellular; details: salmonella enterica subsp. enterica serovar typhimurium, s9, 48 h
In short: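 Ames plate incorporation in S. typhimurium TA100 or TA1535, with or without S9. Overnight culture, compound in DMSO (50–500 µg per plate) and buffer or S9 mix preincubated 30 min at 37 °C, then top agar on glucose minimal agar. Incubated 48 h at 37 °C, revertants counted in triplicate. Vehicle negative control; NaN3 (−S9) and 2AA (+S9) positive controls. MI = revertants with compound / negative-control revertants; MI ≥ 2 with dose-response counts as positive.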

Salmonella typhimurium [22] = assay: Antimutagenic activity against Salmonella typhimurium TA100 assessed as inhibition of NaN3-induced mutation at 250 ug/plate preincubated for 30 mins followed by top agar addition and measured after 48 hrs in presence of liver S9 fraction by Ames test relative to control; type: organism-based; details: salmonella enterica subsp. enterica serovar typhimurium, s9, 48 h
Salmonella typhimurium [23] = assay: Antimutagenic activity against Salmonella typhimurium TA100 assessed as inhibition of NaN3-induced mutation at 100 ug/plate preincubated for 30 mins followed by top agar addition and measured after 48 hrs in presence of liver S9 fraction by Ames test relative to control; type: organism-based; details: salmonella enterica subsp. enterica serovar typhimurium, s9, 48 h
Salmonella typhimurium [24] = assay: Antimutagenic activity against Salmonella typhimurium TA100 assessed as inhibition of NaN3-induced mutation at 50 ug/plate preincubated for 30 mins followed by top agar addition and measured after 48 hrs in presence of liver S9 fraction by Ames test relative to control; type: organism-based; details: salmonella enterica subsp. enterica serovar typhimurium, s9, 48 h
Salmonella typhimurium [25] = assay: Antimutagenic activity against Salmonella typhimurium TA1535 assessed as inhibition of NaN3-induced mutation at 500 ug/plate preincubated for 30 mins followed by top agar addition and measured after 48 hrs in presence of liver S9 fraction by Ames test relative to control; type: organism-based; details: salmonella enterica subsp. enterica serovar typhimurium, s9, 48 h
Salmonella typhimurium [26] = assay: Antimutagenic activity against Salmonella typhimurium TA1535 assessed as inhibition of NaN3-induced mutation at 250 ug/plate preincubated for 30 mins followed by top agar addition and measured after 48 hrs in presence of liver S9 fraction by Ames test relative to control; type: organism-based; details: salmonella enterica subsp. enterica serovar typhimurium, s9, 48 h
Salmonella typhimurium [27] = assay: Antimutagenic activity against Salmonella typhimurium TA1535 assessed as inhibition of NaN3-induced mutation at 50 ug/plate preincubated for 30 mins followed by top agar addition and measured after 48 hrs in presence of liver S9 fraction by Ames test relative to control; type: organism-based; details: salmonella enterica subsp. enterica serovar typhimurium, s9, 48 h

## CCC(O)CNC(=O)COc1c(C)cccc1C (centres undefined)
[1]
  Activity: Non-Toxic
[2]
  Activity: Non-Toxic
Mus musculus [3]
  Activity: inactive
Mus musculus [4]
  Activity: Active
Mus musculus [5]
  Activity: inactive
Mus musculus [6]
  Activity: inactive
Mus musculus [7]
  Activity: inactive
Mus musculus [8]
  Activity: inactive
Mus musculus [9]
  Activity: inactive
Mus musculus [10]
  Activity: inactive
Mus musculus [11]
  Activity: inactive
[12]
  Activity: Non-Toxic
[13]
  Activity: Non-Toxic
[14]
  Activity: Non-Toxic
[15]
  Activity: Non-Toxic
Rattus norvegicus [16]
  Activity: Active
Rattus norvegicus [17]
  Activity: inactive
[18]
  Activity: Non-Toxic
[19]
  Activity: Toxic
[20]
  half-life at 20 µM: 0.507 h
[21]
  Activity index: 0.7 to 1.7
Salmonella typhimurium [22]
  inhibition (INH): 11%
Salmonella typhimurium [23]
  inhibition (INH): 26%
Salmonella typhimurium [24]
  inhibition (INH): 21%
Salmonella typhimurium [25]
  inhibition (INH): 27%
Salmonella typhimurium [26]
  inhibition (INH): 56%
Salmonella typhimurium [27]
  inhibition (INH): 42%

## Cc1cccc(C)c1OCC(=O)N[C@H](C)CO
[1]
  Activity: Non-Toxic
[2]
  Activity: Non-Toxic
Mus musculus [3]
  Activity: inactive
Mus musculus [4]
  Activity: Active
Mus musculus [5]
  Activity: inactive
Mus musculus [6]
  Activity: inactive
Mus musculus [7]
  Activity: inactive
Mus musculus [8]
  Activity: inactive
Mus musculus [9]
  Activity: inactive
Mus musculus [10]
  Activity: inactive
Mus musculus [11]
  Activity: inactive
[12]
  Activity: Non-Toxic
[13]
  Activity: Non-Toxic
[14]
  Activity: Non-Toxic
[15]
  Activity: Non-Toxic
Rattus norvegicus [16]
  Activity: Active
Rattus norvegicus [17]
  Activity: inactive
[18]
  Activity: Non-Toxic
[19]
  Activity: Non-Toxic
[20]
  half-life at 20 µM: 3.04 h
[21]
  Activity index: 0.7 to 1.7
Salmonella typhimurium [22]
  inhibition (INH): 38%
Salmonella typhimurium [23]
  inhibition (INH): 43%
Salmonella typhimurium [24]
  inhibition (INH): 57%
Salmonella typhimurium [25]
  inhibition (INH): 31%
Salmonella typhimurium [26]
  inhibition (INH): 47%
Salmonella typhimurium [27]
  inhibition (INH): 29%
